According to ChEMBL document CHEMBL1821569, “Synthesis of novel 1,2,5-trisubstituted benzimidazoles as potential antitumor agents” (2011):

Key:
Type in all cases: functional
OVCAR-3 = assay: Antitumor activity against human OVCAR3 cells after 48 hrs by SRB assay; conditions: OVCAR-3, 48 h
Outline: (§1)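 NCI 60-cell-line secondary screen. Cells were exposed continuously to drug for 48 h at five concentration levels (100, 10, 1.0, 0.1 and 0.01). Growth was estimated by sulforhodamine B protein staining. GI50 is the concentration giving a 50% reduction in net protein increase versus untreated control cells over the incubation. TGI (total growth inhibition) and LC50 (50% cell kill) were also derived.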

MDA-MB-231 = assay: Antitumor activity against human MDA-MB-231 cells after 48 hrs by SRB assay; conditions: MDA-MB-231, 48 h; outline: as §1
HCT-116 = assay: Antitumor activity against human HCT116 cells after 48 hrs by SRB assay; conditions: HCT-116, 48 h; outline: as §1
DU-145 = assay: Antitumor activity against human DU145 cells after 48 hrs by SRB assay; conditions: DU-145, 48 h; outline: as §1
T47D = assay: Antitumor activity against human T47D cells after 48 hrs by SRB assay
Outline: (§2)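 NCI 60-cell-line secondary screen. Continuous 48 h exposure at five concentration levels. Cell growth estimated by sulforhodamine B protein staining. GI50 taken as the concentration giving 50% reduction in net protein increase relative to untreated control cells over the incubation. TGI (total growth inhibition) and LC50 (50% cell kill) were also derived.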

NCI-H226 = assay: Antitumor activity against human NCI-H226 cells after 48 hrs by SRB assay; conditions: NCI-H226, 48 h; outline: as §1
HT-29 = assay: Antitumor activity against human HT-29 cells after 48 hrs by SRB assay; conditions: HT-29, 48 h; outline: as §1
CCRF-CEM = assay: Antitumor activity against human CCRF-CEM cells after 48 hrs by SRB assay; outline: as §1
IGROV-1 = assay: Antitumor activity against human IGROV1 cells after 48 hrs by SRB assay; conditions: IGROV-1, 48 h; outline: as §1
U-251 = assay: Antitumor activity against human U251 cells after 48 hrs by SRB assay; conditions: U-251, 48 h; outline: as §2
ACHN = assay: Antitumor activity against human ACHN cells after 48 hrs by SRB assay; outline: as §1
PC-3 = assay: Antitumor activity against human PC3 cells after 48 hrs by SRB assay; conditions: PC-3, 48 h; outline: as §1
NCI/ADR-RES = assay: Antitumor activity against human NCI/ADR-RES cells after 48 hrs by SRB assay; outline: as §1
Malme-3M = assay: Antitumor activity against human MALME-3M cells after 48 hrs by SRB assay; outline: as §1
UACC-257 = assay: Antitumor activity against human UACC257 cells after 48 hrs by SRB assay; conditions: UACC-257, 48 h; outline: as §2
SR = assay: Antitumor activity against human SR cells after 48 hrs by SRB assay; outline: as §2
A549 = assay: Antitumor activity against human A549 cells after 48 hrs by SRB assay; conditions: A549, 48 h; outline: as §1
UO-31 = assay: Antitumor activity against human UO31 cells after 48 hrs by SRB assay; conditions: UO-31, 48 h; outline: as §2
OVCAR-8 = assay: Antitumor activity against human OVCAR8 cells after 48 hrs by SRB assay; conditions: OVCAR-8, 48 h; outline: as §1
SNB-75 = assay: Antitumor activity against human SNB75 cells after 48 hrs by SRB assay; conditions: SNB-75, 48 h; outline: as §1
A498 = assay: Antitumor activity against human A498 cells after 48 hrs by SRB assay; conditions: A498, 48 h; outline: as §1
HOP-92 = assay: Antitumor activity against human HOP92 cells after 48 hrs by SRB assay; conditions: HOP-92, 48 h; outline: as §1
[1] = Antitumor activity against human Hs 578T cells after 48 hrs by SRB assay; outline: as §1
MDA-MB-435 = assay: Antitumor activity against human MDA-MB-435 cells after 48 hrs by SRB assay; conditions: MDA-MB-435, 48 h; outline: as §1
SN12C = assay: Antitumor activity against human SN12C cells after 48 hrs by SRB assay; outline: as §1
M14 = assay: Antitumor activity against human M14 cells after 48 hrs by SRB assay; conditions: M14, 48 h; outline: as §1
OVCAR-5 = assay: Antitumor activity against human OVCAR5 cells after 48 hrs by SRB assay; conditions: OVCAR-5, 48 h; outline: as §1
SF-295 = assay: Antitumor activity against human SF295 cells after 48 hrs by SRB assay; conditions: SF-295, 48 h; outline: as §1
SK-MEL-2 = assay: Antitumor activity against human SK-MEL-2 cells after 48 hrs by SRB assay; conditions: SK-MEL-2, 48 h; outline: as §1
NCI-H522 = assay: Antitumor activity against human NCI-H522 cells after 48 hrs by SRB assay; conditions: NCI-H522, 48 h; outline: as §1
MCF7 = assay: Antitumor activity against human MCF7 cells after 48 hrs by SRB assay; conditions: MCF7, 48 h; outline: as §1
[2] = read-out: LC50 (the source's name)

## COC(=O)c1ccc2c(c1)nc(-c1ccc(Cl)cc1)n2-c1cc(C(C)(C)C)[nH]n1
OVCAR-3
  GI50: 2350 nM
  TGI: 6.13 µM
OVCAR-3; [2]
  CC50: 915 nM
MDA-MB-231
  GI50: 4.62 µM
  TGI: 27 µM
MDA-MB-231; [2]
  CC50: > 100 µM
HCT-116
  GI50: 3.47 µM
  LC50: 563 nM
  TGI: 12.3 µM
DU-145
  GI50: 3.7 µM
  TGI: 25.8 µM
DU-145; [2]
  CC50: > 100 µM
T47D
  GI50: 3.64 µM
  TGI: > 100 µM
T47D; [2]
  CC50: > 100 µM
NCI-H226
  GI50: 4.09 µM
  LC50 (50% cell kill): > 100 µM
  TGI: 44 µM
HT-29
  GI50: 3.65 µM
  LC50 (50% cell kill): > 100 µM
  TGI: 15.4 µM
CCRF-CEM
  GI50: 4.91 µM
  TGI: > 100 µM
CCRF-CEM; [2]
  CC50: > 100 µM
IGROV-1
  GI50: 3.64 µM
  TGI: 25 µM
IGROV-1; [2]
  CC50: > 100 µM
U-251
  GI50: 4.13 µM
  TGI: 22.7 µM
U-251; [2]
  CC50: > 100 µM
ACHN
  GI50: 3000 nM
  TGI: 9.34 µM
ACHN; [2]
  CC50: > 100 µM
PC-3
  GI50: 2930 nM
  TGI: 15.7 µM
PC-3; [2]
  CC50: > 100 µM
NCI/ADR-RES
  GI50: 2720 nM
  TGI: 7.35 µM
NCI/ADR-RES; [2]
  CC50: > 100 µM
Malme-3M
  GI50: 3.25 µM
  TGI: 15.6 µM
Malme-3M; [2]
  CC50: > 100 µM
UACC-257
  GI50: 4.97 µM
  TGI: 22.9 µM
UACC-257; [2]
  CC50: 967 nM
SR
  GI50: 3.23 µM
  TGI: > 100 µM
SR; [2]
  CC50: > 100 µM
A549
  GI50: 4.03 µM
  TGI: 94.5 µM
A549; [2]
  CC50: > 100 µM
UO-31
  GI50: 3.35 µM
  TGI: 44.1 µM
UO-31; [2]
  CC50: > 100 µM
OVCAR-8
  GI50: 7.33 µM
  TGI: 58.2 µM
OVCAR-8; [2]
  CC50: > 100 µM
SNB-75
  GI50: 2140 nM
  TGI: 12.6 µM
SNB-75; [2]
  CC50: > 100 µM
A498
  GI50: 2260 nM
  TGI: 9.76 µM
A498; [2]
  CC50: 858 nM
HOP-92
  GI50: 1150 nM
  TGI: 8.02 µM
HOP-92; [2]
  CC50: > 100 µM
[1]
  GI50: 1720 nM
  TGI: 7.86 µM
[1]; [2]
  CC50: > 100 µM
MDA-MB-435
  GI50: 1190 nM
  TGI: 5 µM
MDA-MB-435; [2]
  CC50: 505 nM
SN12C
  GI50: 4.34 µM
  TGI: 27.7 µM
SN12C; [2]
  CC50: > 100 µM
M14
  GI50: 2900 nM
  TGI: 8.22 µM
M14; [2]
  CC50: 758 nM
OVCAR-5
  GI50: 12.9 µM
  TGI: 60.1 µM
OVCAR-5; [2]
  CC50: > 100 µM
SF-295
  GI50: 2480 nM
  TGI: 8.98 µM
SF-295; [2]
  CC50: > 100 µM
SK-MEL-2
  GI50: 3.89 µM
  TGI: 18.1 µM
SK-MEL-2; [2]
  CC50: > 100 µM
NCI-H522
  GI50: 3.21 µM
  LC50 (50% cell kill): > 100 µM
  TGI: 20.3 µM
MCF7
  GI50: 2790 nM
  TGI: 12.3 µM
MCF7; [2]
  CC50: > 100 µM
